According to ChEMBL document CHEMBL1135801, “Synthesis, structure, and activity of diclofenac analogues as transthyretin amyloid fibril formation inhibitors” (J Med Chem, 2002):
Each block holds one compound with its values, some of them ahead of it.

What was measured:
[1] = target: Transthyretin (Homo sapiens) (UniProt P02766); test: (§1) Quaternary structure of the soluble protein after incubation of 3.6 uM of compound; assay type: functional
[2] = target: Transthyretin (Homo sapiens) (UniProt P02766); test: as §1; assay type: functional; remark: listed apart in the source
[3] = target: Transthyretin (Homo sapiens) (UniProt P02766); test: Inhibition of L55P TTR fibril formation was measured at OD400.; assay type: functional
How it was run: (§2)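 Stagnant fibril formation assay. TTR at 0.4 mg/mL in 10 mM sodium phosphate, 100 mM KCl, 1 mM EDTA, pH 7.6, was preincubated 30 min at 37 °C with compound added from DMSO stock. Acetate buffer then lowered the pH to 4.2 (wild type) or 5 (V30M, L55P), and samples stood unagitated 72 h at 37 °C. After vortexing, turbidity was read at 400 nm and expressed as percent of the no-inhibitor sample. Triplicates.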

[4] = target: Transthyretin (Homo sapiens) (UniProt P02766); test: Inhibition of wild type TTR fibril formation at OD400; assay type: functional; how it was run: as §2
[5] = target: Transthyretin (Homo sapiens) (UniProt P02766); test: Inhibition of V30M TTR fibril formation at OD400; assay type: functional; how it was run: as §2
[6] = target: Transthyretin (Homo sapiens) (UniProt P02766); test: Quaternary structure of the soluble protein after incubation of 10.8 uM of compound
[7] = target: Transthyretin (Homo sapiens) (UniProt P02766); test: as §1; assay type: functional; remark: listed apart in the source
[8] = target: Transthyretin (Homo sapiens) (UniProt P02766); test: Quaternary structure of the soluble protein after incubation of 3.6 uM L55P TTR with 10.8 uM of compound; assay type: functional
How it was run: (§3)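 3.6 µM TTR (wild type, V30M or L55P) was held 72 h with 10.8 µM compound under stagnant fibril formation conditions at the variant's pH maximum. Precipitate was removed by spinning at 14 000 rpm, and the supernatant was analysed by analytical ultracentrifugation to give % tetramer, monomer and aggregate and MW.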

[9] = target: Transthyretin (Homo sapiens) (UniProt P02766); test: Quaternary structure of the soluble protein after incubation of 3.6 uM V30M TTR with 10.8 uM of compound; assay type: functional; how it was run: as §3
[10] = target: Transthyretin (Homo sapiens) (UniProt P02766); test: Quaternary structure of the soluble protein after incubation of 3.6 uM wild type TTR with 10.8 uM of compound; assay type: functional; how it was run: as §3
[11] = target: Transthyretin (Homo sapiens) (UniProt P02766); test: First dissociation constant of the binding of compound to L55P TTR; assay type: functional
How it was run: (§4)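 Isothermal titration calorimetry at pH 7.6 (100 mM phosphate, 100 mM KCl, 1 mM EDTA). A 435 µM ligand solution in this buffer, concentration set by ε280 = 10 400 M-1 cm-1, was titrated into cells holding 21.1 µM wild type, 20.1 µM V30M or 20.0 µM L55P TTR.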

[12] = target: Transthyretin (Homo sapiens) (UniProt P02766); test: Second dissociation constant of the binding of compound to L55P TTR; assay type: functional; how it was run: as §4
[13] = target: Transthyretin (Homo sapiens) (UniProt P02766); test: First dissociation constant of the binding of compound to wild type TTR; assay type: functional; how it was run: as §4
[14] = First dissociation constant of the binding of compound to V30M TTR; assay type: functional; how it was run: as §4
[15] = Second dissociation constant of the binding of compound to V30M TTR; assay type: functional; how it was run: as §4
[16] = target: Transthyretin (Homo sapiens) (UniProt P02766); test: Second dissociation constant of the binding of compound to wild type TTR; assay type: functional; how it was run: as §4

Formation [4]: 30% | Formation [5]: 27%
SMILES: O=C(O)c1ccccc1Nc1c(Cl)cccc1Cl

Formation [3]: 75% | Formation [4]: 40% | Formation [5]: 33% | Tetramer [8]: > 95% | Aggregate [9]: 10% | Tetramer [9]: 90% | Aggregate [10]: 7% | Tetramer [10]: 93%
SMILES: O=C(O)c1cc(Cl)c(Nc2ccc([N+](=O)[O-])cc2)c(Cl)c1

Formation [3]: 90% | Formation [4]: 78% | Formation [5]: 90%
SMILES: COC(=O)Cc1ccccc1Nc1c(Cl)cccc1Cl

Formation [3]: 50% | Formation [4]: 34% | Formation [5]: 30%
SMILES: O=C(O)c1ccccc1Nc1cc(Cl)cc(Cl)c1

Tetramer [1]: 76% | Tetramer [2]: > 95% | Formation [3]: 53% | Formation [4]: 30% | Formation [5]: 27% | Aggregate [6]: 24% | Tetramer [7]: > 95%
SMILES: O=C(O)Cc1ccccc1Nc1cc(Cl)cc(Cl)c1

Formation [3]: 90% | Formation [4]: 100% | Formation [5]: 85%
SMILES: CCCc1ccccc1Nc1c(Cl)cccc1Cl

The next lines start with the compound.

SMILES: O=C(O)Cc1ccccc1Nc1c(Cl)cc(C(=O)O)cc1Cl
Tetramer [1]: 95% | Tetramer [2]: 95% | Formation [3]: 45% | Formation [4]: 32% | Formation [5]: 28% | Monomer [6]: 5% | Tetramer [7]: > 95%

SMILES: CC(C)c1ccccc1Nc1c(Cl)cccc1Cl
Formation [3]: 90% | Formation [4]: 85% | Formation [5]: 80%

SMILES: OCCc1ccccc1Nc1c(Cl)cccc1Cl
Formation [3]: 90% | Formation [4]: 60% | Formation [5]: 62%

SMILES: NC(=O)Cc1ccccc1Nc1c(Cl)cccc1Cl
Formation [4]: 65% | Formation [5]: 67%

SMILES: O=C(O)Cc1ccccc1Nc1c(Cl)cccc1Cl
Kd1 [11]: 380 nM | Kd2 [12]: 6.18 µM | Formation [3]: 72% | Kd1 [13]: 60 nM | Kd1 [14]: 160 nM | Formation [4]: 35% | Formation [5]: 33% | Kd2 [15]: 3.9 µM | Kd2 [16]: 1200 nM

SMILES: ClCCc1ccccc1Nc1c(Cl)cccc1Cl
Formation [3]: 90% | Formation [4]: 75% | Formation [5]: 70%

SMILES: CCc1ccccc1Nc1c(Cl)cccc1Cl
Formation [3]: 85% | Formation [4]: 82% | Formation [5]: 70%
